The record followed here is PubChem BioAssay AID602343 (The Scripps Research Institute Molecular Screening Center, 2012).

For the experiment, the target named is Monoacylglycerol lipase ABHD6 (Mus musculus) (UniProt Q8R2Y0). Kind of experiment: brain ABHD6 inhibition after oral dosing, late-stage follow-up, in vivo study for DAGLb inhibitor project, gel-based competitive ABPP, fluorescence, mouse, set 2 (AID 602343). To be noted: stronger effect = higher value. In short, it runs like this: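 Assay system: mouse brain membrane ABHD6, in vivo dosing. Quantity: brain membrane protein at 1 mg/mL. Repeats: one replicate per group. Evaluation: % inhibition vs vehicle. Measured by: SDS-PAGE with in-gel fluorescence, band integrated optical density. Timing: Brains taken 4 h post-dose, probe labeling 30 min at 37 °C.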

Where [1] appears, read: dose or concentration not given here.
Where [2] appears, read: measured here: inhibition at 1 mg/kg p.o.
[3] abbreviates: measured here: inhibition at 5 mg/kg p.o.

Sequence of Monoacylglycerol lipase ABHD6 (Mus musculus) (Q8R2Y0 whole entry, looked up): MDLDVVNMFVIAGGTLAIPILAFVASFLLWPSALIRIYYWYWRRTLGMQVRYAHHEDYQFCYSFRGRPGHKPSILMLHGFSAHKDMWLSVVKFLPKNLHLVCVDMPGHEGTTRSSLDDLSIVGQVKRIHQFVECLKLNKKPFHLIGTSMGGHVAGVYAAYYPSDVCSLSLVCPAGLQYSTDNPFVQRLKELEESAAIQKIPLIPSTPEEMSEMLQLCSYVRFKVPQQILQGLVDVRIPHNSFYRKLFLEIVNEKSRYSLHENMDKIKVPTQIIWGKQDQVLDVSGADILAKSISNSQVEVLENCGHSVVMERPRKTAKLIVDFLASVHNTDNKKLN

As to `COc1ccc(-c2ccc(-c3cn(C(=O)N4CCCCC4c4ccccc4)nn3)cc2)cc1` (centres undefined), the inhibition (as a rule, the share of the control response that was lost under treatment) is 99% under setting [1], 55% under setting [2] and 55% under setting [3].
`O=C(N1CCCCC1Cc1ccccc1)n1cc(-c2ccc(-c3ccccc3)cc2)nn1` (centres undefined): the inhibition was 100% under setting [1], 0% under setting [2] and 99% under setting [3].
As for `COc1ccccc1-c1ccc(-c2cn(C(=O)N3CCCCC3Cc3ccccc3)nn2)cc1` (centres undefined), the inhibition runs as follows: under setting [1], 99%; under setting [2], 30%; under setting [3], 95%.
